ChEMBL document CHEMBL1147844, “Acridone derivatives: design, synthesis, and inhibition of breast cancer resistance protein ABCG2” (Bioorg Med Chem, 2007)

Legend:
[1] = target: T1, Broad substrate specificity ATP-binding cassette transporter ABCG2 (Homo sapiens, UniProt Q9UNQ0); assay: Inhibition of ABCG2 expressed in HEK293 cells assessed as mitoxantrone-mediated efflux by flow cytometry; assay type: cell-based
T1 sequence (Q9UNQ0 whole entry): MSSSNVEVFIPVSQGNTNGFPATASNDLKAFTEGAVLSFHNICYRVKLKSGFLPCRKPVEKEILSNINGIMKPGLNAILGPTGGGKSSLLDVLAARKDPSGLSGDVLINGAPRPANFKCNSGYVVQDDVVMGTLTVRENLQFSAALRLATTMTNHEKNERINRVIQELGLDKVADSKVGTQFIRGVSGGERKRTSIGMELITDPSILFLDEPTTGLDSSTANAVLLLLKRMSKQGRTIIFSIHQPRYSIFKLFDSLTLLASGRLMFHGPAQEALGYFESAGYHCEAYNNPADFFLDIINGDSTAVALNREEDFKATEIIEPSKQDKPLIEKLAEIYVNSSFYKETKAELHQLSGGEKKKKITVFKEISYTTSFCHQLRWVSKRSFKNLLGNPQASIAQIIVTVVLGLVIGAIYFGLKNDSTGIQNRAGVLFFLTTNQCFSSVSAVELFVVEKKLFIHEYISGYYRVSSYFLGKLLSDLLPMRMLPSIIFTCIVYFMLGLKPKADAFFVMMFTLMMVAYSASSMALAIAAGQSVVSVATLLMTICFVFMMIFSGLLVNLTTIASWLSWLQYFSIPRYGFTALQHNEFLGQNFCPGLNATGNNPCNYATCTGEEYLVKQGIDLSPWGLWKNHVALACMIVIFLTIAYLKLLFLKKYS
Method in brief: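 HEK-293 cells transfected with human wild-type (R482) ABCG2, or empty-vector control cells, loaded with 5 µmol/L mitoxantrone for 30 min at 37 °C with or without a range of inhibitor concentrations (DMSO, 0.5% final). Cells washed in PBS, then kept 1 h in substrate-free medium with the same inhibitor level. Intracellular fluorescence read by flow cytometry. 100% = control minus ABCG2-cell mean fluorescence without inhibitor. IC50 derived.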

[2] = target: T1, Broad substrate specificity ATP-binding cassette transporter ABCG2; assay: Inhibition of ABCG2 expressed in HEK293 cells assessed as mitoxantrone-mediated efflux by flow cytometry relative to GF120918; assay type: cell-based; parameters: concentration or dose not given beside the values

Structure (SMILES)	IC50 [1] [µM]	Inhibition [2] [%]
O=c1c2ccccc2[nH]c2cccc(O)c12	> 20	
COc1ccc2[nH]c3ccccc3c(=O)c2c1	4.8	66
COc1cc(OC)c2c(=O)c3ccccc3[nH]c2c1	7.9	65
COc1ccc2[nH]c3ccccc3c(=O)c2c1OC	> 20	
COc1ccc2c(=O)c3cccc(C(=O)NCCc4ccc(OC)c(OC)c4)c3[nH]c2c1	1.38	94.9
COc1cc(O)c2c(=O)c3ccccc3[nH]c2c1	> 20	
O=c1c2ccccc2[nH]c2ccc(O)cc12	> 20	
O=c1c2ccccc2[nH]c2cc(C(F)(F)F)cc(O)c12	> 20	
COc1ccc(CCNC(=O)c2cccc3c(=O)c4ccccc4[nH]c23)cc1	0.35	71.3
COc1ccc(CCNC(=O)c2cccc3c(=O)c4ccc(OC)cc4[nH]c23)cc1	0.56	112.3
COc1cc(C(F)(F)F)cc2[nH]c3ccccc3c(=O)c12	0.77	81
COc1cc2c(cc1OC)CN(CCc1ccc(NC(=O)c3cccc4c(=O)c5cccc(OC)c5[nH]c34)cc1)CC2		100
COc1cccc2[nH]c3ccccc3c(=O)c12	6.3	74
COc1ccc(CCNC(=O)c2cccc3c(=O)c4ccccc4[nH]c23)cc1OC	0.45	90.2
